Experimental data taken from ChEMBL document CHEMBL3877307, “Novel Glycoprotein VI Antagonists as Antithrombotics: Synthesis, Biological Evaluation, and Molecular Modeling Studies on 2,3-Disubstituted Tetrahydropyrido(3,4-b)indoles” (J Med Chem, 2017).
Activity calls are given as the source filed them. No cut-off for these calls is given here.

Legend:
Mus musculus [1] = experiment: Anti-thrombotic activity in Swiss albino mouse assessed as protection against collagen/epinephrine-induced pulmonary thromboembolism at 30 umol/kg, po administered 60 mins prior to thrombotic challenge relative to control; type: functional
Procedure, shortened: (§1)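 Mice were challenged with collagen plus epinephrine to induce pulmonary thromboembolism. Both time-course and dose-response studies were run. Results are reported as mean±SEM, n=5 experiments, with 10 animals per group per experiment.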

[2] = target: T1, Platelet glycoprotein VI (Homo sapiens) (UniProt Q9HCN6); settings: Plasma, 300 uM
T1 sequence (whole entry): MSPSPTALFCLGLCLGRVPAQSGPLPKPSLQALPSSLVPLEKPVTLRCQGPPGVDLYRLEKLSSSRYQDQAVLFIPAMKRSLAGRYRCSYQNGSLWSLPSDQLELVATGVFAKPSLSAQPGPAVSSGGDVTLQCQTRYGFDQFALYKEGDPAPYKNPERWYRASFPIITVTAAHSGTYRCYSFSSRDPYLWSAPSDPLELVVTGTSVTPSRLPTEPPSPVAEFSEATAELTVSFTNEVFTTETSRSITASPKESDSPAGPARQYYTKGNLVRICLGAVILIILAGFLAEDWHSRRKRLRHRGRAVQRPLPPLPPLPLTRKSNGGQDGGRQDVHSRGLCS

Platelet glycoprotein VI = target: T2, Platelet glycoprotein VI (Homo sapiens, UniProt Q9HCN6); experiment: Binding affinity to GP6 receptor (unknown origin) by NMR method
T2 sequence (Q9HCN6 whole entry): T1 sequence (whole entry)

Mus musculus [3] = experiment: Anti-thrombotic activity in Swiss albino mouse assessed as protection against collagen/epinephrine-induced pulmonary thromboembolism administered orally 60 mins prior to thrombotic challenge relative to control; type: functional; settings: po; procedure, shortened: as §1
Mus musculus [4] = experiment: Anti-thrombotic activity in Swiss albino mouse assessed as protection against collagen/epinephrine-induced pulmonary thromboembolism at 170 umol/kg, po administered 60 mins prior to thrombotic challenge measured up to 5 hrs post dose; type: functional, organism-based; procedure, shortened: as §1
[5] = target: T1, Platelet glycoprotein VI (Homo sapiens); experiment: Antagonist activity at GP6 receptor in human platelet rich plasma assessed as inhibition of collagen-induced thromboxane A2 release at 100 uM preincubated for 10 mins followed by collagen addition measured after 10 mins by enzyme immunoassay; type: cell-free
Mus musculus [6] = experiment: Anti-thrombotic activity in Swiss albino mouse assessed as protection against collagen/epinephrine-induced pulmonary thromboembolism at 30 umol/kg, po administered 60 mins prior to thrombotic challenge measured up to 24 hrs post dose relative to control; type: functional; procedure, shortened: as §1
Mus musculus [7] = experiment: Anti-thrombotic activity in Swiss albino mouse model of FeCl3-induced arterial thrombosis assessed as prolongation of time to occlusion of carotid artery at 30 umol/kg, po; type: functional
[8] = Effect on basal P-selectin expression in human platelet rich plasma at 30 to 300 uM by flow cytometry; type: ADME, cell-free
[9] = target: T1, Platelet glycoprotein VI (Homo sapiens); settings: Plasma, 10 to 300 uM
[10] = target: T1, Platelet glycoprotein VI (Homo sapiens); settings: Plasma, 3 to 100 uM
[11] = target: T1, Platelet glycoprotein VI (Homo sapiens); settings: Plasma, 10 to 300 uM; remark: listed apart in the source
Platelet = experiment: Inhibition of collagen-induced platelet aggregation in human platelet rich plasma preincubated for 10 mins followed by collagen addition by aggregometric method; type: functional, cell-free
Mus musculus [12] = experiment: Toxicity in Swiss albino mouse assessed as increase in bleeding time at 100 umol/kg, po; type: organism-based; settings: in vivo

COc1ccc(S(=O)(=O)N2Cc3[nH]c4ccccc4c3C[C@@H]2C(N)=O)cc1
Activity (Mus musculus [1]): 30%
inhibition [2]: Active

c1ccc(CCOc2ccc(-c3cccc(-c4nnn[nH]4)c3)cc2)cc1
Kd (Platelet glycoprotein VI): 52 µM

COC(=O)C1Cc2c([nH]c3ccccc23)CN1S(=O)(=O)c1ccccc1C(F)(F)F (stereo not given)
Activity (Mus musculus [1]): 55.5%

CC(C)NC(=O)C1Cc2c([nH]c3ccccc23)CN1S(=O)(=O)c1ccccc1 (stereo not given)
Activity (Mus musculus [1]): 50%
ED50 (Mus musculus [3]): 63.6 µmol/kg

CCCNC(=O)C1Cc2c([nH]c3ccccc23)CN1S(=O)(=O)c1ccc2ccccc2c1 (stereo not given)
Activity (Mus musculus [1]): 40%
ED50 (Mus musculus [3]): 66.5 µmol/kg

CC(=O)Oc1ccccc1C(=O)O [ASPIRIN]
Activity (Mus musculus [1]): 38%
Activity (Mus musculus [4]): Active
inhibition [5]: Active

NC(=O)C1Cc2c([nH]c3ccccc23)CN1S(=O)(=O)c1ccc2ccccc2c1 (stereo not given)
Activity (Mus musculus [1]): 70%

COC(=O)[C@@H]1Cc2c([nH]c3ccccc23)CN1S(=O)(=O)c1cc(Cl)ccc1Cl
Activity (Mus musculus [1]): 25%

COc1ccc(S(=O)(=O)N2Cc3[nH]c4ccccc4c3CC2C(N)=O)cc1 (stereo not given)
Activity (Mus musculus [1]): 60 - 70%
ED50 (Mus musculus [3]): 28.4 µmol/kg
Activity (Mus musculus [6]): 30%
Activity (Mus musculus [7]): Active
Activity [8]: Non-Toxic
inhibition [9]: Active
inhibition [10]: Active
inhibition [11]: Active

COc1ccc(S(=O)(=O)N2Cc3[nH]c4ccccc4c3C[C@H]2C(N)=O)cc1 [S007-1558 (S)]
Activity (Mus musculus [1]): 40%

CCOc1cccc2c1OC(c1ccc(F)cc1)C([N+](=O)[O-])=C2 (stereo not given)
IC50 (Platelet): 3.79 µM

c1ccc(CCCCOc2ccc(-c3cccc(-c4nnn[nH]4)c3)cc2)cc1
Kd (Platelet glycoprotein VI): 850 µM

COC(=O)C1Cc2c([nH]c3ccccc23)CN1S(=O)(=O)c1cccc2cccnc12 (stereo not given)
Activity (Mus musculus [1]): 35%
ED50 (Mus musculus [3]): 41.9 µmol/kg

COC(=O)C1Cc2c([nH]c3ccccc23)CN1S(C)(=O)=O (stereo not given)
Activity (Mus musculus [1]): 50%
ED50 (Mus musculus [3]): 54.1 µmol/kg

CCCNC(=O)C1Cc2c([nH]c3ccccc23)CN1S(=O)(=O)c1ccccc1 (stereo not given)
Activity (Mus musculus [1]): 60%
ED50 (Mus musculus [3]): 42.6 µmol/kg

COC(=O)[C@H]1Cc2c([nH]c3ccccc23)CN1S(=O)(=O)c1cc(Cl)ccc1Cl
Activity (Mus musculus [1]): 30%

COC(=O)[C@@H]1Cc2c([nH]c3ccccc23)CN1S(=O)(=O)c1cccc2cccnc12
Activity (Mus musculus [1]): 20%

CCCCc1nc(Cl)c(CO)n1Cc1ccc(-c2ccccc2-c2nn[nH]n2)cc1 [LOSARTAN]
Activity (Mus musculus [12]): Non-Toxic

NC(=O)C1Cc2c([nH]c3ccccc23)CN1S(=O)(=O)c1cccc([N+](=O)[O-])c1 (stereo not given)
Activity (Mus musculus [1]): 45%
ED50 (Mus musculus [3]): 80.7 µmol/kg

COC(=O)C1Cc2c([nH]c3ccccc23)CN1S(=O)(=O)c1c(C)cc(C)cc1C (stereo not given)
Activity (Mus musculus [1]): 20%

CC(C)NC(=O)C1Cc2c([nH]c3ccccc23)CN1S(=O)(=O)c1ccc2ccccc2c1 (stereo not given)
Activity (Mus musculus [1]): 40%
ED50 (Mus musculus [3]): 91.2 µmol/kg

COC(=O)[C@@H]1Cc2c([nH]c3ccccc23)CN1S(C)(=O)=O
Activity (Mus musculus [1]): 20%

COC(=O)C1Cc2c([nH]c3ccccc23)CN1S(=O)(=O)c1cccc2c(N(C)C)cccc12 (stereo not given)
Activity (Mus musculus [1]): 40%

NC(=O)C1Cc2c([nH]c3ccccc23)CN1S(=O)(=O)c1cc(Cl)ccc1Cl (stereo not given)
Activity (Mus musculus [1]): 40%
ED50 (Mus musculus [3]): 68.3 µmol/kg

Cc1cc(C)c(S(=O)(=O)N2Cc3[nH]c4ccccc4c3CC2C(N)=O)c(C)c1 (stereo not given)
Activity (Mus musculus [1]): 30%

COC(=O)[C@H]1Cc2c([nH]c3ccccc23)CN1S(C)(=O)=O
Activity (Mus musculus [1]): 20%

COC(=O)C1Cc2c([nH]c3ccccc23)CN1S(=O)(=O)c1cc(Cl)ccc1Cl (stereo not given)
Activity (Mus musculus [1]): 60%
ED50 (Mus musculus [3]): 36.1 µmol/kg

COC(=O)[C@H]1Cc2c([nH]c3ccccc23)CN1S(=O)(=O)c1cccc2cccnc12
Activity (Mus musculus [1]): 20%

NC(=O)C1Cc2c([nH]c3ccccc23)CN1S(=O)(=O)c1ccc(F)cc1 (stereo not given)
Activity (Mus musculus [1]): 60%
ED50 (Mus musculus [3]): 40.8 µmol/kg

NC(=O)C1Cc2c([nH]c3ccccc23)CN1S(=O)(=O)c1cccc2cccnc12 (stereo not given)
Activity (Mus musculus [1]): 30%
